# Measured values as given in ChEMBL document CHEMBL4715736, “Identification of anticancer agents based on the thieno[2,3-b]pyridine and 1H-pyrazole molecular scaffolds” (2016).
# Experiments:
# Type in all cases: functional
# DU-145 [1] = assay: Growth inhibition of human DU-145 cells incubated for 48 hrs by sulforhodamine B assay; details: for CC50: read-out: LC50 (the source's name)
# Outline: (§1)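 NCI Developmental Therapeutics Program NCI60 panel. Compounds that were active in the 10 µM one-dose screen went on to dose–response testing. Growth at each concentration is expressed relative to untreated control (100%). GI50 (concentration giving 50% of maximal inhibition of proliferation) and TGI (concentration giving total growth inhibition) were derived from the curves.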
# A498 [2] = assay: Growth inhibition of human A498 cells assessed as cell growth at 0.01 uM incubated for 48 hrs by sulforhodamine B assay relative to control; details: read-out: Activity; outline: as §1
# NCI-H460 = assay: Growth inhibition of human NCI-H460 cells assessed as cell growth at 100 uM incubated for 48 hrs by sulforhodamine B assay relative to control; details: read-out: Activity
# SK-MEL-5 = assay: Growth inhibition of human SK-MEL-5 cells assessed as cell growth at 0.1 uM incubated for 48 hrs by sulforhodamine B assay relative to control; details: read-out: Activity
# UACC-62 = assay: Growth inhibition of human UACC-62 cells assessed as cell growth at 100 uM incubated for 48 hrs by sulforhodamine B assay relative to control; details: read-out: Activity
# HCC 2998 [3] = assay: Growth inhibition of human HCC 2998 cells assessed as cell growth at 1 uM incubated for 48 hrs by sulforhodamine B assay relative to control; details: read-out: Activity; outline: as §1
# SK-OV-3 [4] = assay: Growth inhibition of human SK-OV-3 cells assessed as cell growth at 0.01 uM incubated for 48 hrs by sulforhodamine B assay relative to control; details: read-out: Activity
# MDA-MB-231 = assay: Growth inhibition of human MDA-MB-231 cells assessed as cell growth at 100 uM incubated for 48 hrs by sulforhodamine B assay relative to control; details: read-out: Activity
# KM12 [5] = assay: Growth inhibition of human KM12 cells incubated for 48 hrs by sulforhodamine B assay
# Outline: (§2)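 NCI60 panel at the NCI Developmental Therapeutics Program. Only compounds active in the 10 µM screen went to dose-response testing. GI50, the concentration giving 50% of maximal inhibition of proliferation, and TGI, the concentration giving total growth inhibition, were derived from the dose-response curves.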
# T47D = assay: Growth inhibition of human T47D cells assessed as cell growth at 0.1 uM incubated for 48 hrs by sulforhodamine B assay relative to control; details: read-out: Activity
# KM12 [6] = assay: Growth inhibition of human KM12 cells assessed as cell growth at 0.01 uM incubated for 48 hrs by sulforhodamine B assay relative to control; details: read-out: Activity
# DU-145 [7] = assay: Growth inhibition of human DU-145 cells assessed as cell growth at 0.01 uM incubated for 48 hrs by sulforhodamine B assay relative to control; details: read-out: Activity; outline: as §1
# COLO 205 = assay: Growth inhibition of human COLO 205 cells incubated for 48 hrs by sulforhodamine B assay; outline: as §1
# SR [8] = assay: Growth inhibition of human SR cells assessed as cell growth at 1 uM incubated for 48 hrs by sulforhodamine B assay relative to control; details: read-out: Activity
# HCC 2998 [9] = assay: Growth inhibition of human HCC 2998 cells assessed as cell growth at 100 uM incubated for 48 hrs by sulforhodamine B assay relative to control; details: read-out: Activity; outline: as §1
# BT-549 = assay: Growth inhibition of human BT-549 cells assessed as cell growth at 1 uM incubated for 48 hrs by sulforhodamine B assay relative to control; details: read-out: Activity
# 786-0 = assay: Growth inhibition of human 786-0 cells incubated for 48 hrs by sulforhodamine B assay; details: for CC50: read-out: LC50 (the source's name); outline: as §1
# PC-3 = assay: Growth inhibition of human PC-3 cells incubated for 48 hrs by sulforhodamine B assay; details: for CC50: read-out: LC50 (the source's name)
# Outline: (§3)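 NCI DTP 60-line human tumour panel. Dose-response curves were run only for ligands active in the initial 10 µM screen. GI50 (concentration giving 50% of maximal inhibition of proliferation) and TGI (concentration giving total growth inhibition) were derived from these curves.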
# A498 [10] = assay: Growth inhibition of human A498 cells assessed as cell growth at 1 uM incubated for 48 hrs by sulforhodamine B assay relative to control; details: read-out: Activity; outline: as §1
# SF-539 = assay: Growth inhibition of human SF-539 cells assessed as cell growth at 0.1 uM incubated for 48 hrs by sulforhodamine B assay relative to control; details: read-out: Activity
# A549 [11] = assay: Growth inhibition of human A549/ATCC cells assessed as cell growth at 1 uM incubated for 48 hrs by sulforhodamine B assay relative to control; details: read-out: Activity; outline: as §1
# MDA-MB-468 = assay: Growth inhibition of human MDA-MB-468 cells incubated for 48 hrs by sulforhodamine B assay; details: for CC50: read-out: LC50 (the source's name); outline: as §2
# K562 [12] = assay: Growth inhibition of human K562 cells assessed as cell growth at 0.01 uM incubated for 48 hrs by sulforhodamine B assay relative to control; details: read-out: Activity
# M14 = assay: Growth inhibition of human M14 cells assessed as cell growth at 0.1 uM incubated for 48 hrs by sulforhodamine B assay relative to control; details: read-out: Activity
# SR [13] = assay: Growth inhibition of human SR cells incubated for 48 hrs by sulforhodamine B assay; outline: as §3
# SK-OV-3 [14] = assay: Growth inhibition of human SK-OV-3 cells assessed as cell growth at 0.1 uM incubated for 48 hrs by sulforhodamine B assay relative to control; details: read-out: Activity
# K562 [15] = assay: Growth inhibition of human K562 cells incubated for 48 hrs by sulforhodamine B assay; outline: as §2
# NCI-H522 = assay: Growth inhibition of human NCI-H522 cells assessed as cell growth at 100 uM incubated for 48 hrs by sulforhodamine B assay relative to control; details: read-out: Activity
# U-251 = assay: Growth inhibition of human U-251 cells assessed as cell growth at 100 uM incubated for 48 hrs by sulforhodamine B assay relative to control; details: read-out: Activity
# NCI-H322M = assay: Growth inhibition of human NCI-H322M cells assessed as cell growth at 100 uM incubated for 48 hrs by sulforhodamine B assay relative to control; details: read-out: Activity
# UO-31 [16] = assay: Growth inhibition of human UO-31 cells assessed as cell growth at 1 uM incubated for 48 hrs by sulforhodamine B assay relative to control; details: read-out: Activity
# A549 [17] = assay: Growth inhibition of human A549/ATCC cells assessed as cell growth at 0.1 uM incubated for 48 hrs by sulforhodamine B assay relative to control; details: read-out: Activity; outline: as §1
# TK-10 = assay: Growth inhibition of human TK-10 cells assessed as cell growth at 1 uM incubated for 48 hrs by sulforhodamine B assay relative to control; details: read-out: Activity
# SK-MEL-28 = assay: Growth inhibition of human SK-MEL-28 cells assessed as cell growth at 1 uM incubated for 48 hrs by sulforhodamine B assay relative to control; details: read-out: Activity
# UO-31 [18] = assay: Growth inhibition of human UO-31 cells incubated for 48 hrs by sulforhodamine B assay; details: for CC50: read-out: LC50 (the source's name); outline: as §3
structure (smiles),measurement,setting,value
Nc1c(C(=O)Nc2ccccc2)sc2nc3c(cc12)CN(Cc1ccccc1)CC3,GI50,DU-145 [1],14.8 µM
same,TGI,DU-145 [1],> 100 µM
same,CC50,DU-145 [1],> 100 µM
same,growth at 0.01 µM,A498 [2],91%
same,growth at 100 µM,NCI-H460,8%
same,growth at 0.1 µM,SK-MEL-5,100%
same,growth at 100 µM,UACC-62,6%
same,growth at 1 µM,HCC 2998 [3],105%
same,growth at 0.01 µM,SK-OV-3 [4],97%
same,growth at 100 µM,MDA-MB-231,16%
same,GI50,KM12 [5],19.1 µM
same,LC50,KM12 [5],> 100 µM
same,TGI,KM12 [5],> 100 µM
same,growth at 0.1 µM,T47D,79%
same,growth at 0.01 µM,KM12 [6],100%
same,growth at 0.01 µM,DU-145 [7],106%
same,GI50,COLO 205,24 µM
same,LC50 (concentration killing 50% of cells),COLO 205,> 100 µM
same,TGI,COLO 205,> 100 µM
same,growth at 1 µM,SR [8],82%
same,growth at 100 µM,HCC 2998 [9],47%
same,growth at 1 µM,BT-549,90%
same,GI50,786-0,13 µM
same,TGI,786-0,> 100 µM
same,CC50,786-0,> 100 µM
same,GI50,PC-3,27.1 µM
same,TGI,PC-3,> 100 µM
same,CC50,PC-3,> 100 µM
same,growth at 1 µM,A498 [10],72%
same,growth at 0.1 µM,SF-539,90%
same,growth at 1 µM,A549 [11],88%
same,GI50,MDA-MB-468,17 µM
same,TGI,MDA-MB-468,> 100 µM
same,CC50,MDA-MB-468,> 100 µM
same,growth at 0.01 µM,K562 [12],98%
same,growth at 0.1 µM,M14,91%
same,GI50,SR [13],13.1 µM
same,LC50,SR [13],> 100 µM
same,TGI,SR [13],> 100 µM
same,growth at 0.1 µM,SK-OV-3 [14],93%
same,GI50,K562 [15],9.1 µM
same,LC50 (concentration killing 50% of cells),K562 [15],> 100 µM
same,TGI,K562 [15],> 100 µM
same,growth at 100 µM,NCI-H522,31%
same,growth at 100 µM,U-251,12%
same,growth at 100 µM,NCI-H322M,59%
same,growth at 1 µM,UO-31 [16],83%
same,growth at 0.1 µM,A549 [17],99%
same,growth at 1 µM,TK-10,100%
same,growth at 1 µM,SK-MEL-28,94%
same,GI50,UO-31 [18],6.14 µM
same,TGI,UO-31 [18],> 100 µM
same,CC50,UO-31 [18],> 100 µM
COc1cccc(NC(=O)c2sc3nc4c(cc3c2N)CN(Cc2ccccc2)CC4)c1,GI50,DU-145 [1],5.22 µM
same,TGI,DU-145 [1],22.2 µM
same,CC50,DU-145 [1],76.3 µM
same,growth at 0.01 µM,A498 [2],94%
same,growth at 100 µM,NCI-H460,-25%
same,growth at 0.1 µM,SK-MEL-5,90%
same,growth at 100 µM,UACC-62,-34%
same,growth at 1 µM,HCC 2998 [3],86%
same,growth at 0.01 µM,SK-OV-3 [4],92%
same,growth at 100 µM,MDA-MB-231,-8%
same,GI50,KM12 [5],11.8 µM
same,LC50,KM12 [5],> 100 µM
same,TGI,KM12 [5],40.3 µM
same,growth at 0.1 µM,T47D,94%
same,growth at 0.01 µM,KM12 [6],100%
same,growth at 0.01 µM,DU-145 [7],105%
same,GI50,COLO 205,7.55 µM
same,LC50 (concentration killing 50% of cells),COLO 205,> 100 µM
same,TGI,COLO 205,54.5 µM
same,growth at 1 µM,SR [8],25%
same,growth at 100 µM,HCC 2998 [9],9%
same,growth at 1 µM,BT-549,72%
same,GI50,786-0,3.61 µM
same,TGI,786-0,20.8 µM
same,CC50,786-0,> 100 µM
same,GI50,PC-3,11.6 µM
same,TGI,PC-3,91.1 µM
same,CC50,PC-3,> 100 µM
same,growth at 1 µM,A498 [10],79%
same,growth at 0.1 µM,SF-539,92%
same,growth at 1 µM,A549 [11],88%
same,GI50,MDA-MB-468,2.6 µM
same,TGI,MDA-MB-468,61.4 µM
same,CC50,MDA-MB-468,> 100 µM
same,growth at 0.01 µM,K562 [12],106%
same,growth at 0.1 µM,M14,95%
same,GI50,SR [13],0.453 µM
same,LC50,SR [13],> 100 µM
same,TGI,SR [13],47.7 µM
same,growth at 0.1 µM,SK-OV-3 [14],100%
same,GI50,K562 [15],0.53 µM
same,LC50 (concentration killing 50% of cells),K562 [15],> 100 µM
same,TGI,K562 [15],> 100 µM
same,growth at 100 µM,NCI-H522,1%
same,growth at 100 µM,U-251,-54%
same,growth at 100 µM,NCI-H322M,18%
same,growth at 1 µM,UO-31 [16],77%
same,growth at 0.1 µM,A549 [17],93%
same,growth at 1 µM,TK-10,98%
same,growth at 1 µM,SK-MEL-28,68%
same,GI50,UO-31 [18],3.27 µM
same,TGI,UO-31 [18],32.3 µM
same,CC50,UO-31 [18],> 100 µM
